Assay outcomes as filed in PubChem.
TRPML3 ag – human TRPML3 channel agonists, primary screen, cell-based, HEK293 TRPML3-YFP, Fluo-8 calcium fluorescence, 3 µM. Mucolipin-3 (Homo sapiens), Q8TDD5. 100% = the carbachol control signal. activation, % at 3 µM. 220,000 tested, 0.29% active. AID 1448, 2008;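 active means activation above its plate's cutoff, the mean activation of the plate's test wells plus 3 SD, cut at about 12% in these data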;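 further: 0% = DMSO only wells and 100% = carbachol wells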
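Material: TRPML3-YFP stable HEK293 cells | Dosing: One concentration, 3 µM nominal, 0.3% DMSO | Timing: 125 s total fluorescence read per well | Technique: Fluo-8 calcium dye fluorescence, ex 470-495, em 515-575 nm | Measure: Percent activation from peak-to-basal fluorescence ratio, scaled between DMSO and carbachol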
V1aR counter – agonists of human V1a receptor, primary screen, counter-screen for OXTR agonist project, fluorescence, CHO-V1R cells. Vasopressin V1a receptor (Homo sapiens), P37288. Fluo-8 calcium fluorescence, agonist mode; 0% DMSO, 100% 3 nM vasopressin. activation, % at 3 µM. 320,000 tested, 0.25% active. AID 2797, 2010;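 active means activation above the mean activation of all tested compounds plus 3 SD, per screening run, cut at about 20% in these data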;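 further: signal is peak over basal fluorescence ratio across a 100 second FLIPR read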
TRPN1 ag – zebrafish TRPN1 channel agonists, primary screen, cell-based, HEK293, calcium fluorescence; transient receptor potential cation channel N1 (TRPN1/NompC), Danio rerio; AID 1424, 2008; 220,000 tested, 0.18% active; activation, % at 3 µM; HEK293 zebrafish TRPN1-YFP, Fluo-8 calcium fluorescence; 100% = response to 87 µM carbachol;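 active means activation above its plate's cutoff, the mean activation of test wells on that plate plus 3 SD, cut at about 19% in these data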;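 further: 0% = DMSO alone and 100% = 87 µM carbachol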
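System: zebrafish TRPN1-YFP in HEK293 cells / Dosing: 3 µM single point / Timing: dye loading 1 h at 37 °C, then 30 min room temperature / Signal: Fluo-8 calcium fluorescence, excitation 470-495 nm, emission 515-575 nm / Read-out basis: percent activation from peak over basal fluorescence ratio, control-normalized / Control set: high carbachol 87 µM, low DMSO alone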
OXTR potentiate – human OXTR potentiators, primary screen, fluorescence, CHO-OTR cells, Fluo-8 calcium; Fluo-8 calcium fluorescence, potentiator mode; 0% = oxytocin EC15, 100% = EC100; 320,000 tested, 0.061% active; activation, % at 3 µM; Oxytocin receptor (Homo sapiens), P30559; AID 2445, 2010;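 active means activation above that plate's cutoff, the mean activation of tested compounds plus 3 SD, cut at about 6.6% in these data, passing the limit was not always enough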;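 further: 100% uses oxytocin at 75 nM as the full agonist control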
Target sequence (P30559 whole entry, looked up): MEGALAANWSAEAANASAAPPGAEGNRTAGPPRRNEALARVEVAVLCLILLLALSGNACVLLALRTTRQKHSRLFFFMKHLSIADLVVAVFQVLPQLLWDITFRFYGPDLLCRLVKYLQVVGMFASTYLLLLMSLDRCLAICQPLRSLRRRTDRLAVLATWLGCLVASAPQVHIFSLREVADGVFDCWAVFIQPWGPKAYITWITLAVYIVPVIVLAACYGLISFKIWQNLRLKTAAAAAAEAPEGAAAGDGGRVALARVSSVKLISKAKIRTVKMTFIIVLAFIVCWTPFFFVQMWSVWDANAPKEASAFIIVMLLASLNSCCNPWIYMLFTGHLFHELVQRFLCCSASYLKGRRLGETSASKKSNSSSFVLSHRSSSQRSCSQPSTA
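Material: CHO-OTR cells, human receptor; compound dosing: single dose, 3.0 µM nominal final compound concentration; schedule: 6 min compound pre-incubation at room temperature, 100 s kinetic read; measured by: kinetic Fluo-8 calcium fluorescence; read-out basis: % activation vs EC15 and EC100 oxytocin; controls: EC15 oxytocin alone as 0%, 75 nM oxytocin as 100%; replicates: singlicate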
OXTR ag – human OXTR agonists, primary screen, fluorescence, CHO-OTR cells, Fluo-8 calcium; Oxytocin receptor (Homo sapiens), P30559; Fluo-8 calcium fluorescence; normalized: DMSO 0%, oxytocin 100%; activation, % at 3 µM; 320,000 tested, 0.32% active; AID 2435, 2010;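 active means activation above the mean of all tested compounds plus 3 SD, cutoff set per screening run, cut at about 20% in these data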;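 further: peak over basal fluorescence ratio from a 100 s FLIPR kinetic read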
V1aR agonist cf – V1a receptor agonists, calcium signal, confirmation, Fluo-8 calcium fluorescence, CHO-V1R cells. shares compounds with V1aR counter. agonist. activation, % at 3 µM. 180 tested, 20% active;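 active means average activation exceeds primary screen hit cutoff, cut at about 21% in these data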;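 further: peak over basal fluorescence ratio during a 100 s FLIPR read; 0% = DMSO only wells and 100% = 3 nM vasopressin wells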
OXTR ag counter – human OXTR agonists, counter-screen for V1R agonist project, fluorescence, CHO-OTR cells, triplicate; activation, % at 3 µM; 180 tested, 10% active; shares compounds with V1aR counter; Fluo-8 calcium fluorescence;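 active means mean activation over three repeats above the cutoff from the earlier oxytocin receptor agonist screen, cut at about 20% in these data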;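 further: peak over minimum fluorescence ratio within a 100 second FLIPR read; 0% = DMSO only wells and 100% = oxytocin high control wells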
Starred values were filed as active, the others as inactive; . = no result shown. Only some compounds are listed: those with a hit (about 0.59% of all), similar ones and a draw of the others.

SMILES	TRPML3 ag	V1aR counter	TRPN1 ag	OXTR potentiate	OXTR ag	V1aR agonist cf	OXTR ag counter
CCOC(=O)C1=CCN(Cc2ccccc2)CC1	.	0	.	-6	0	.	.
C[C@@]12C(=O)N(c3cccc(F)c3)C(=O)N1[C@@H]1c3ccccc3OC[C@@H]1[C@H]2c1ccccc1	.	1	.	-3	-1	.	.
C#CCOCCOCCOCCNc1nc(N2CCN(C(=O)CCCCCCCCCCNC(=O)Cn3cc(CCCCCN)nn3)CC2)nc(N2CCN(C(=O)CCCCCCCCCCNC(=O)Cn3cc(C[C@@H](C)O)nn3)CC2)n1	.	27*	.	-13	10	8	4
Cc1cccc(N2CCN(C(=O)[C@H](C)N3C(=O)C4CC=CCC4C3=O)CC2)c1C (some centres undefined)	.	6	.	-10	4	.	.
N#CCCN(C(=O)COC(=O)Cc1c[nH]c2ccccc12)c1ccccc1	.	0	.	-7	1	.	.
CCCCCC(O)(c1ccc(OC)cc1)C(CN1CCOCC1)c1ccccc1 (centres undefined)	.	24*	.	-2	-2	0	-1
CCc1ccc(NC(=O)N(CCCN2CCOCC2)C(C)c2cc3cccc(OC)c3o2)cc1 (centres undefined)	0	22*	-1	4	-2	0	-1
CCSC1=N/C(=C\C=C2/Oc3ccccc3N2CC)C(=O)S1	5	23*	7	-7	11	21*	13
COc1cc(OC)c(OC)cc1/C=C1\Oc2cc(OS(C)(=O)=O)ccc2C1=O	3	21*	5	-7	17	15	17
C/C(Cl)=C/Cn1c(N2CCCC2)nc2c1c(=O)[nH]c(=O)n2C	.	0	.	-1	0	.	.
CCOC(=O)c1c(NC(=O)CSc2nc3ccc(C)cc3[nH]2)sc2c1CC(C)(C)NC2(C)C	.	22*	.	-14	15	2	9
CCCCN(CC)S(=O)(=O)c1ccc(C(=O)Nc2nnc(-c3cccs3)o2)cc1	0	26*	0	-18	0	8	4
COc1ccc(CCn2c(C3CCCCC3)nc3c(c(=O)c4ccccc4n3C)c2=O)cc1	12*	28*	22*	-19	10	11	15
CC(=O)N1CCN(c2ccc(NC(=O)c3ccc(Cl)c([N+](=O)[O-])c3)cc2)CC1	.	8	.	-11	1	.	.
COc1ccc(CC(=O)Nc2nccs2)cc1S(=O)(=O)N1CCOCC1	.	2	.	0	2	.	.
COC(=O)[C@H](Cc1c[nH]c2ccccc12)NC(=O)Cc1c[nH]c2ccccc12	.	21*	.	-20	12	3	1
O=C(Nc1ccc(NS(=O)(=O)c2ccc([N+](=O)[O-])cc2)cc1)c1ccco1	.	2	.	-8	1	.	.
CCCCNC(=O)c1sc(=S)n2c1[nH]c(=O)c1ccc(C(=O)NCCc3ccc(OC)c(OC)c3)cc12	.	1	.	-7	-1	.	.
Nc1nonc1-n1nnc(C(=O)N/N=C/c2cccnc2)c1CSc1ccc(Cl)cc1	.	21*	.	-8	15	3	5
Cc1ccc(C)c(C(C)NC(=S)NCc2ccc(F)cc2)c1 (centres undefined)	.	24*	.	-18	16	5	9
CCOc1ccc(-c2c(C(=O)N/N=C/c3ccc(C)o3)nnn2-c2nonc2N)cc1	.	1	.	-19	2	.	.
CC(=O)c1cccc(OCC(=O)Nc2ccccc2N2CCOCC2)c1	.	2	.	3	0	.	.
C#CCOCCOCCOCCNc1nc(N2CCN(C(=O)CCCCCCCCCCNC(=O)[C@H](CCCCN)n3cc(C)nn3)CC2)nc(N2CCN(C(=O)CCCCCCCCCCNC(=O)[C@@H]([C@H](C)O)n3cc(C)nn3)CC2)n1	.	31*	.	-12	10	8	2
COc1ccc(N2CCN(C(=O)c3ccc(NS(=O)(=O)c4ccc(F)c(F)c4)cc3)CC2)cc1	0	11	-1	-6	14	.	.
CC1CCCCN1S(=O)(=O)c1ccccc1[N+](=O)[O-] (centres undefined)	6	0	0	-1	0	.	.
SMILES	TRPML3 ag	V1aR counter	TRPN1 ag	OXTR potentiate	OXTR ag	V1aR agonist cf	OXTR ag counter
CC(OC(=O)/C(C#N)=C/c1ccc(N(C)C)cc1)C(=O)N(C)Cc1ccccc1 (centres undefined)	.	30*	.	-17	18	32*	19
COc1ccc(N=C2NC(=O)S/C2=C\c2ccc(N(C)C)cc2)cc1	3	21*	8	-24	18	26*	20*
Cc1cc(C)cc(OCCNC(=O)c2ccc(Br)cc2)c1	.	0	.	3	-1	.	.
Cc1ccc(C(=O)OCC(=O)c2c[nH]c3ccccc23)cc1	1	0	0	-10	1	.	.
CCCCCC(=O)NNC(=O)c1c(O)c2ccccc2n(CC)c1=O	1	0	2	-6	-1	.	.
O=C1CCC(C(=O)Nc2ccc([N+](=O)[O-])cc2)N1 (centres undefined)	.	1	.	-6	-1	.	.
Cc1cc(NC(=O)NC(=O)c2ccccc2F)no1	.	1	.	-9	0	.	.
O=C(Nc1ccc(F)c(Cl)c1)Nc1ccc(Cl)cn1	1	0	0	-14	0	.	.
CS(=O)(=O)c1ccc(Cl)c(NC(=O)COC(=O)CCc2c[nH]c3ccccc23)c1	.	28*	.	-19	9	3	4
CCC(C)(C)c1ccc(OCCCC[n+]2cccc(C)c2C)c(C(C)(C)CC)c1	0	31*	0	-14	17	7	3
CCOc1ccc(CONS(=O)(=O)c2ccc(NC(C)=O)cc2)cc1Cl	1	23*	2	-19	11	9	8
COc1ccc(C2=NO[C@@H]3C(=O)N(c4ccc5c(c4)OCCO5)C(=O)[C@H]23)cc1OC	1	4	0	-1	6	.	.
CN(C(=O)c1ccc(NC(=O)Cc2cccc([N+](=O)[O-])c2)cc1)C1CC1	.	1	.	-7	1	.	.
O=C1c2ccccc2C(=O)N1CCC#Cc1ccc2cc(CCCO)oc(=O)c2c1	.	26*	.	-11	15	9	8
CCCCCCCCCCOC(=O)Cn1c(COc2ccccc2OC)[n+](C)c2ccccc21	.	56*	.	-15	10	12	20
